In ChEMBL document CHEMBL3112403, “Design, synthesis and evaluation of second generation MurF inhibitors based on a cyanothiophene scaffold” (Eur J Med Chem, 2014):

Assays:
Escherichia coli [1] = assay: Antibacterial activity against Escherichia coli AB734 assessed as growth inhibition by broth microdilution method; type: functional
In short: (§1)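 MICs by broth microdilution in Mueller-Hinton broth following CLSI guidelines.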

Staphylococcus aureus = assay: Antibacterial activity against Staphylococcus aureus SH1000 assessed as growth inhibition by broth microdilution method; type: functional; in short: as §1
Escherichia coli [2] = assay: Antibacterial activity against Escherichia coli 1411 assessed as growth inhibition by broth microdilution method; type: functional; in short: as §1
Escherichia coli [3] = assay: Antibacterial activity against Escherichia coli SM1411 harboring acrAB deletion mutant assessed as growth inhibition by broth microdilution method; type: functional
In short: (§2)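 MIC by broth microdilution in Mueller-Hinton broth following CLSI guidelines. ES100 is the tolC derivative of AB734, and SM1411 is the acrAB derivative of 1411; both are efflux-deficient E. coli strains. Growth inhibition was read as the minimum inhibitory concentration.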

[4] = Inhibition of Escherichia coli MurF ligase using D-Ala-D-Ala as substrate after 15 mins by malachite green assay
In short: (§3)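 After 15 min at 37 °C, Biomol reagent was added and phosphate read at 650 nm, in duplicate. RA was taken relative to a 5% DMSO control. IC50 was taken as the concentration giving 50% RA, from seven concentrations.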

[5] = biological target: T1, UDP-N-acetylmuramoyl-tripeptide--D-alanyl-D-alanine ligase (Streptococcus pneumoniae, UniProt Q9ZHC3); assay: Inhibition of Streptococcus pneumoniae MurF ligase using D-Ala-D-Ala as substrate after 15 mins by malachite green assay
T1 sequence (Q9ZHC3 whole entry): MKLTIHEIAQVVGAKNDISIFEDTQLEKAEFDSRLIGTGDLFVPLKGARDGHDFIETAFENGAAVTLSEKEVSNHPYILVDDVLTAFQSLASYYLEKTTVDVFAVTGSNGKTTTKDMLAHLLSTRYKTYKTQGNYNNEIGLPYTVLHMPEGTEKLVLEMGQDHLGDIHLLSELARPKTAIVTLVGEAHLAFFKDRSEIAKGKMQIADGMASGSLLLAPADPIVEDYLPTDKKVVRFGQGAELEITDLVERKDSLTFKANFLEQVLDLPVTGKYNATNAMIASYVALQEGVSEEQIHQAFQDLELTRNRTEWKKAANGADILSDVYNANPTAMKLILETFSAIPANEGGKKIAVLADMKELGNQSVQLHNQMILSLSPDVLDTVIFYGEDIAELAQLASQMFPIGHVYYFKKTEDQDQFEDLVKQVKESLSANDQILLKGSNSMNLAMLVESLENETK
In short: (§4)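 Purified S. pneumoniae MurF in 50 mM Hepes pH 8.0 with 50 mM MgCl2, 0.005% Triton X-114, 100 µM D-Ala-D-Ala, 50 µM UMtri-L-Lys and 250 µM ATP, with 5% DMSO final. After 15 min at 37 °C, Biomol reagent was added and absorbance read at 650 nm, in duplicate. RA was taken against a 5% DMSO control. IC50 was the 50% RA point from seven concentrations.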

Escherichia coli [6] = assay: Antibacterial activity against Escherichia coli AB734 assessed as growth inhibition by broth microdilution method in presence of polymyxin B nonapeptide; type: functional
In short: (§5)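 Broth microdilution MIC in Mueller-Hinton broth per CLSI, run with 4 µg/mL polymyxin B nonapeptide to permeabilize the outer membrane.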

Escherichia coli [7] = assay: Antibacterial activity against Escherichia coli ES100 harboring tolC deletion mutant assessed as growth inhibition by broth microdilution method; type: functional; in short: as §2
Escherichia coli [8] = assay: Antibacterial activity against Escherichia coli 1411 assessed as growth inhibition by broth microdilution method in presence of polymyxin B nonapeptide; type: functional; in short: as §5
Escherichia coli [9] = assay: Inhibition of […] MurF ligase using D-Ala-D-Ala as substrate assessed as residual activity at 250 uM after 15 mins by malachite green assay; in short: as §3
[10] = biological target: T2, UDP-N-acetylmuramoyl-tripeptide--D-alanyl-D-alanine ligase (Streptococcus pneumoniae) (UniProt Q9ZHC3); assay: Inhibition of Streptococcus pneumoniae MurF ligase using D-Ala-D-Ala as substrate assessed as residual activity at 250 uM after 15 mins by malachite green assay; in short: as §4
T2 sequence (whole entry): T1 sequence (Q9ZHC3 whole entry)

Row | SMILES | MIC (Escherichia coli [1]) [mg/L] | MIC (Staphylococcus aureus) [mg/L] | MIC (Escherichia coli [2]) [mg/L] | MIC (Escherichia coli [3]) [mg/L] | IC50 [4] [µM] | IC50 [5] [µM] | MIC (Escherichia coli [6]) [mg/L] | MIC (Escherichia coli [7]) [mg/L] | MIC (Escherichia coli [8]) [mg/L] | Activity (Escherichia coli [9]) [%] | Activity [10] [%]
1 | Cl.N#Cc1c(NC(=O)c2cccc(OCCNC(=N)N)c2)sc2c1CCCC2 | 64 | 64 | 64 | 16 | 258 | 167 | > 256 | 16 | 64 |  | 
2 | COc1ccc(CN2CCc3c(sc(NC(=O)c4cc(OCCNC(=O)C(F)(F)F)ccc4Cl)c3C#N)C2)cc1 | > 256 | > 256 | > 256 | > 256 |  | 154 | > 256 | > 256 | > 256 | 81 | 
3 | CC(C)(C)OC(=O)N1CCc2c(sc(NC(=O)c3cc(OCCNC(=O)C(F)(F)F)ccc3Cl)c2C#N)C1 | > 256 | > 256 | > 256 | > 256 |  |  | > 256 | > 256 | > 256 | 102 | 96
4 | N#Cc1c(NC(=O)c2cc(OCCNC(=O)C(F)(F)F)ccc2Cl)sc2c1CCN(Cc1ccc(-n3cnnn3)cc1)C2 | > 256 | > 256 | > 256 | > 256 | 152 | 103 | > 256 | 64 | > 256 |  | 
5 | N#Cc1c(NC(=O)c2cc(OCCN)ccc2Cl)sc2c1CCN(Cc1cccc(O)c1)C2 | 128 | > 256 | 128 | 64 | 150 | 119 | 64 | 64 | 64 |  | 
6 | N#Cc1c(NC(=O)c2cc(OCCN)ccc2Cl)sc2c1CCN(Cc1ccc(-n3cnnn3)cc1)C2 | > 256 | > 256 | > 256 | > 256 | 83 | 454 | > 256 | > 256 | > 256 |  | 
7 | Cl.N#Cc1c(NC(=O)c2cc(OCCNC(=N)N)ccc2Cl)sc2c1CCN(Cc1cccc(O)c1)C2 | 128 | 32 | 128 | 64 | 143 | 117 | 64 | 32 | 64 |  | 
